{"source": "ChEMBL document CHEMBL4376902", "about": "“CN128: A New Orally Active Hydroxypyridinone Iron Chelator” (J Med Chem, 2020)", "key": {"[1]": {"system": "Rattus norvegicus", "experiment": "Iron scavenging activity in 59Fe-ferritin-loaded rat assessed as iron mobilization level at 450 umol/kg, po dosed 1 hr after 59Fe-ferritin injection and measured 24 hrs after 59Fe-ferritin injection by gamma counting method relative to control", "format": "functional", "in_short": "(§1)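 Male SD rats, 300 g, fasted overnight, given about 1 μC 59Fe-ferritin i.v. under isoflurane. Chelator gavaged 1 h later, then rats housed in metabolic cages; food returned 1 h after dosing. Killed 24 h after 59Fe-ferritin. Urine, faeces, liver and gut gamma-counted. 8 rats per condition.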"}, "[2]": {"system": "Mus musculus", "experiment": "Toxicity in mouse assessed as reduction in total white cell counts at 200 mg/kg, po dosed once daily for 2 months as 5 days per week schedule", "details": "in vivo, 120 h"}, "[3]": {"system": "Mus musculus", "experiment": "Toxicity in mouse assessed as reduction in erythrocyte population at 200 mg/kg, po dosed once daily for 2 months as 5 days per week schedule", "details": "in vivo, 120 h"}, "[4]": {"experiment": "Drug metabolism in human liver microsomes assessed as oxidative metabolism incubated for 1 hr relative to deferiprone", "format": "ADME, Microsome"}, "[5]": {"system": "Mus musculus", "experiment": "Toxicity in mouse assessed as increase in reticulocyte population at 200 mg/kg, po dosed once daily for 2 months as 5 days per week schedule", "details": "in vivo, 120 h"}, "[6]": {"system": "Mus musculus", "experiment": "Toxicity in mouse assessed as reduction in neutrophils counts at 200 mg/kg, po dosed once daily for 2 months as 5 days per week schedule", "details": "in vivo, 120 h"}, "[7]": {"experiment": "Drug metabolism in rat liver microsomes assessed as glucuronidation incubated for 1 hr relative to deferiprone", "format": "ADME, Microsome", "in_short": "(§2)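 Compound incubated 1 h with rat or human liver microsomes, n = 4, mean ± SD. Glucuronide formed given as percentage of total chelator added. Oxidative metabolism assessed separately.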"}, "[8]": {"system": "Mus musculus", "experiment": "Toxicity in mouse assessed as effect on platelet population at 200 mg/kg, po dosed once daily for 2 months as 5 days per week schedule", "details": "in vivo, 120 h"}, "[9]": {"experiment": "Toxicity in Sprague-Dawley rat assessed as induction of mortality at 200 mg/kg, po dosed once daily for 2 months as 5 days per week schedule", "format": "organism-based", "details": "in vivo, 120 h"}, "[10]": {"experiment": "Drug metabolism in rat liver microsomes assessed as oxidative metabolism incubated for 1 hr relative to deferiprone", "format": "ADME, Microsome"}, "[11]": {"system": "Mus musculus", "experiment": "Toxicity in mouse assessed as reduction in eosinophils counts at 200 mg/kg, po dosed once daily for 2 months as 5 days per week schedule", "details": "in vivo, 120 h"}, "[12]": {"system": "Mus musculus", "experiment": "Toxicity in mouse assessed as reduction in monocytes counts at 200 mg/kg, po dosed once daily for 2 months as 5 days per week schedule", "details": "in vivo, 120 h"}, "[13]": {"system": "Mus musculus", "experiment": "Toxicity in mouse assessed as reduction in lymphocytes counts at 200 mg/kg, po dosed once daily for 2 months as 5 days per week schedule", "details": "in vivo, 120 h"}, "[14]": {"experiment": "Drug metabolism in human liver microsomes assessed as glucuronidation incubated for 1 hr relative to deferiprone", "format": "ADME, Microsome", "in_short": "as §2"}, "[15]": {"system": "Rattus norvegicus", "experiment": "Iron scavenging activity in 59Fe-ferritin-loaded rat assessed as iron mobilization level at 150 to 450 umol/kg, po dosed 1 hr after 59Fe-ferritin injection and measured 24 hrs after 59Fe-ferritin injection by gamma counting method relative to control", "format": "functional, organism-based", "in_short": "as §1"}, "[16]": {"experiment": "Metal chelating activity assessed as iron chelation", "in_short": "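Automated spectrophotometric titration at ca. 40 µM iron complex, 50 mm path. pH raised in 0.1-unit steps with 0.1 M KOH, 3 min equilibration per step, up to pH 12.0. Competition with metal hydrolysis species; spectra fitted over 400-700 nm using literature hydrolysis constants to give stability constants.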"}, "[17]": {"experiment": "Drug uptake in rat bile treated with 150 umol/kg, po (R) -3,4-Dihydroxy-1-(1 -hydroxy-3-phenylpropan-2-yl)-2-methyl- pyridin-1-ium Chloride assessed as compound formation by LC/TOF/MS/MS analysis", "format": "ADME, organism-based", "details": "in vivo", "in_short": "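Bile collected from rats after an oral dose of 150 μmol/kg. Metabolites characterised by β-glucuronidase hydrolysis and LC-TOFMS/MS. M2/M1 ratio followed over 8 h.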"}, "[18]": {"experiment": "Toxicity in Sprague-Dawley rat assessed as induction of histopathological changes in thymus at 25 to 116 mg/kg, po dosed daily for 4 weeks and measured after additional 4 weeks period in absence of drug", "format": "organism-based", "details": "in vivo, 672 h"}, "[19]": {"experiment": "Toxicity in Sprague-Dawley rat assessed as induction of histopathological changes in bone marrow at 25 to 116 mg/kg, po dosed daily for 4 weeks and measured after additional 4 weeks period in absence of drug", "format": "organism-based", "details": "in vivo, 672 h"}, "[20]": {"experiment": "Toxicity in Sprague-Dawley rat assessed as induction of histopathological changes in pancreas at 25 to 116 mg/kg, po dosed daily for 4 weeks and measured after additional 4 weeks period in absence of drug", "format": "organism-based", "details": "in vivo, 672 h"}}, "note": "Active and inactive are the calls of the source. The rule behind the calls is not given here."}
{"smiles": "CCc1c(O)c(O)cc[n+]1[C@H](C)CO.[Cl-]", "values": [{"measurement": "Activity", "setting": "[1]", "value": 10.5, "unit": "%"}]}
{"smiles": "CCc1c(O)c(O)cc[n+]1[C@H](CO)Cc1ccccc1.[Cl-]", "values": [{"measurement": "Activity", "setting": "[1]", "value": 13.1, "unit": "%"}]}
{"smiles": "CC[C@H](C)[C@@H](CO)[n+]1ccc(O)c(O)c1C.[Cl-]", "values": [{"measurement": "Activity", "setting": "[1]", "value": 10.8, "unit": "%"}]}
{"smiles": "Cc1c(O)c(O)cc[n+]1[C@H](CO)CC(C)C.[Cl-]", "values": [{"measurement": "Activity", "setting": "[1]", "value": 5.8, "unit": "%"}]}
{"smiles": "Cc1c(O)c(O)cc[n+]1[C@@H](CO)CC(C)C.[Cl-]", "values": [{"measurement": "Activity", "setting": "[1]", "value": 8.2, "unit": "%"}]}
{"smiles": "CCc1c(O)c(O)cc[n+]1[C@@H](C)CO.[Cl-]", "values": [{"measurement": "Activity", "setting": "[1]", "value": 16, "unit": "%"}]}
{"smiles": "Cc1c(O)c(O)cc[n+]1[C@H](CO)Cc1ccccc1.[Cl-]", "values": [{"measurement": "Activity", "setting": "[2]", "value": "Non-Toxic"}, {"measurement": "Activity", "setting": "[3]", "value": "Non-Toxic"}, {"measurement": "Drug metabolism", "setting": "[4]", "value": "Metabolite_Detected"}, {"measurement": "Activity", "setting": "[5]", "value": "Non-Toxic"}, {"measurement": "Activity", "setting": "[1]", "value": 12.8, "unit": "%"}, {"measurement": "Activity", "setting": "[6]", "value": "Non-Toxic"}, {"measurement": "Drug metabolism", "setting": "[7]", "value": "Metabolite_Detected"}, {"measurement": "Activity", "setting": "[8]", "value": "Non-Toxic"}, {"measurement": "Activity", "setting": "[9]", "value": "Non-Toxic"}, {"measurement": "Drug metabolism", "setting": "[10]", "value": "Metabolite_Detected"}, {"measurement": "Activity", "setting": "[11]", "value": "Non-Toxic"}, {"measurement": "Activity", "setting": "[12]", "value": "Non-Toxic"}, {"measurement": "Activity", "setting": "[13]", "value": "Non-Toxic"}, {"measurement": "Drug metabolism", "setting": "[14]", "value": "Metabolite_Detected"}]}
{"smiles": "CCc1c(O)c(O)cc[n+]1[C@@H](CO)Cc1ccccc1.[Cl-]", "values": [{"measurement": "Activity", "setting": "[1]", "value": 22.3, "unit": "%"}, {"measurement": "Activity", "setting": "[15]", "value": "Dose-dependent effect"}]}
{"smiles": "Cc1c(O[C@@H]2O[C@H](C(=O)O)[C@@H](O)[C@H](O)[C@H]2O)c(=O)ccn1[C@@H](CO)Cc1ccccc1", "values": [{"measurement": "Activity", "setting": "[16]", "value": "inactive"}, {"measurement": "Drug uptake", "setting": "[17]", "value": "Metabolite_Detected"}]}
{"smiles": "Cc1c(O)c(O)cc[n+]1[C@H](C)CO.[Cl-]", "values": [{"measurement": "Activity", "setting": "[1]", "value": 6.5, "unit": "%"}]}
{"smiles": "CCc1c(O)c(O)cc[n+]1[C@@H](CO)C(C)C.[Cl-]", "values": [{"measurement": "Activity", "setting": "[1]", "value": 10.6, "unit": "%"}]}
{"smiles": "Cc1c(O)c(O)cc[n+]1[C@H](CO)C(C)C.[Cl-]", "values": [{"measurement": "Activity", "setting": "[1]", "value": 18.7, "unit": "%"}, {"measurement": "Activity", "setting": "[15]", "value": "Dose-dependent effect"}]}
{"smiles": "Cc1c(O)c(O)cc[n+]1[C@@H](C)CO.[Cl-]", "values": [{"measurement": "Activity", "setting": "[1]", "value": 11.9, "unit": "%"}]}
{"smiles": "Cc1c(O)c(=O)ccn1[C@@H](CO[C@@H]1O[C@H](C(=O)O)[C@@H](O)[C@H](O)[C@H]1O)Cc1ccccc1", "values": [{"measurement": "Activity", "setting": "[16]", "value": "Active"}, {"measurement": "Drug uptake", "setting": "[17]", "value": "Metabolite_Detected"}]}
{"smiles": "CCc1c(O)c(O)cc[n+]1CCO.[Cl-]", "values": [{"measurement": "Activity", "setting": "[1]", "value": 2.4, "unit": "%"}]}
{"smiles": "CCc1c(O)c(O)cc[n+]1[C@H](CO)CC(C)C.[Cl-]", "values": [{"measurement": "Activity", "setting": "[1]", "value": 10.3, "unit": "%"}]}
{"smiles": "Cc1c(O)c(=O)ccn1C", "note": "[DEFERIPRONE]", "values": [{"measurement": "Activity", "setting": "[18]", "value": "Non-Toxic"}, {"measurement": "Activity", "setting": "[19]", "value": "Non-Toxic"}, {"measurement": "Activity", "setting": "[1]", "value": 11.8, "unit": "%"}, {"measurement": "Activity", "setting": "[20]", "value": "Non-Toxic"}, {"measurement": "Activity", "setting": "[9]", "value": "Non-Toxic"}]}
{"smiles": "CCc1c(O)c(O)cc[n+]1[C@H](CO)C(C)C.[Cl-]", "values": [{"measurement": "Activity", "setting": "[1]", "value": 7.9, "unit": "%"}]}
{"smiles": "CCc1c(O)c(O)cc[n+]1[C@H](CO)[C@@H](C)CC.[Cl-]", "values": [{"measurement": "Activity", "setting": "[1]", "value": 5.5, "unit": "%"}]}
{"smiles": "Cc1c(O)c(O)cc[n+]1[C@@H](CO)C(C)C.[Cl-]", "values": [{"measurement": "Activity", "setting": "[1]", "value": 8, "unit": "%"}]}
{"smiles": "Cc1c(O)c(O)cc[n+]1CCO.[Cl-]", "values": [{"measurement": "Activity", "setting": "[1]", "value": 4, "unit": "%"}]}
{"smiles": "CCc1c(O)c(O)cc[n+]1[C@@H](CO)CC(C)C.[Cl-]", "values": [{"measurement": "Activity", "setting": "[1]", "value": 13.6, "unit": "%"}]}
